Test results reported in ChEMBL document CHEMBL1138779, “Antitumor agents. 234. Design, synthesis, and biological evaluation of novel 4beta-[(4' '-benzamido)-amino]-4'-o-demethyl-epipodophyllotoxin derivatives” (2004).
Converted amounts (≈) assume the structure as drawn. “And” between values parts separate entries of the source, which are not always exact repeats. Identical values can stand only once. The source made the active and inactive calls. No cut-off for these calls is given here.

Legend:
KB [1] = assay: Dose required to cause reduction in human nasopharyngeal KB cancer cells after 3 days incubation; assay type: functional; conditions: 72 h, read-out: ED50 (the source's name)
In short: (§1)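 Cells grown at 37 °C, humidified 5% CO2, in RPMI-1640 with 25 mM HEPES, […], 10% (v/v) FBS and 100 µg/mL kanamycin. Drug exposure for 3 days. ED50 (concentration giving 50% reduction in cell number) interpolated from dose–response data. Triplicate tests, variation no more than 5%; independent ED50 determinations varied no more than 30%.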

KB [2] = assay: Ratio of ED50 for KB-7d cells to that of KB cells; assay type: functional, Homo sapiens
In short: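 Relative resistance (fold) taken as ED50 against KB-7d divided by ED50 against KB. Both values come from 3-day drug exposure, with ED50 interpolated from dose–response data as the concentration reducing cell number by 50%.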

[3] = target: T1, DNA topoisomerase II (Homo sapiens) (UniProt P11388+Q02880); assay: Percentage of protein-linked DNA breaks in KB cells by [3H]thymidine incorporation at 5 ug/mL; assay type: functional, cell-based
In short: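 [3H]thymidine-prelabelled KB cells (0.5 µCi/mL, overnight, 2 h chase) treated in duplicate with compound at 5 µg/mL for 1 h. Protein-linked DNA breaks read as potassium–SDS precipitable radioactivity, given as percent of the VP-16 control set at 100%.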

KB [4] = assay: Dose required for reduction in human nasopharyngeal KB-7d cancer cells after 3 days incubation; assay type: functional; conditions: 72 h, read-out: ED50 (the source's name); in short: as §1
PC-3 = assay: Dose required for reduction in human prostate PC-3 cancer cells after 3 days incubation; assay type: functional; conditions: PC-3, 72 h, read-out: ED50 (the source's name); in short: as §1
KB [5] = assay: Dose required for reduction in vincristine resistant human nasopharyngeal KB-VIN cancer cells after 3 days incubation; assay type: functional; conditions: 72 h, read-out: ED50 (the source's name); in short: as §1
A549 = assay: Dose required for reduction in human lung A549 cancer cells after 3 days incubation; assay type: functional; conditions: A549, 72 h, read-out: ED50 (the source's name); in short: as §1
1A9/ptx-10 = assay: Dose required for reduction in paclitaxel resistant human ovarian 1A9-PTX10 cancer cells after 3 days incubation; assay type: functional; conditions: 1A9/ptx-10, 72 h, read-out: ED50 (the source's name); in short: as §1
1A9 = assay: Dose required to cause reduction in human ovarian 1A9 cancer cells after 3 days incubation; assay type: functional; conditions: 1A9, 72 h, read-out: ED50 (the source's name); in short: as §1
HCT-8 = assay: Dose required for reduction in human ileocecal HCT-8 cancer cells after 3 day incubation; assay type: functional; conditions: HCT-8, 72 h, read-out: ED50 (the source's name); in short: as §1
CAKI-1 [6] = assay: Dose required for reduction in human renal CAKI-1 cancer cells after 3 days incubation; assay type: functional; conditions: CAKI-1, 72 h, read-out: ED50 (the source's name); in short: as §1
KB [7] = assay: Dose required for reduction in etoposide resistant human nasopharyngeal KB-7d cancer cells after 3 days incubation; assay type: functional; conditions: 72 h, read-out: ED50 (the source's name); in short: as §1
[8] = target: T1, DNA topoisomerase II (Homo sapiens); assay: Percentage of protein-linked DNA breaks in KB cells by [3H]thymidine incorporation; assay type: functional, cell-based; set-up: concentration or dose not given beside the values
In short: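 KB cells labelled overnight with 0.5 µCi/mL [methyl-3H]thymidine ([…]), chased 2 h, then treated in duplicate with compound at 10 µg/mL for 1 h. Protein-associated DNA breaks measured as potassium–SDS precipitable radioactivity. Values expressed relative to VP-16 control set at 100%.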

U-87 MG = assay: Dose required for reduction in human glioblastoma U-87-MG cancer cells after 3 days incubation; assay type: functional, U-87MG ATCC; conditions: 72 h, read-out: ED50 (the source's name); in short: as §1
MCF7 = assay: Dose required for reduction in human breast MCF-7 cancer cells after 3 day incubation; assay type: functional; conditions: MCF7, 72 h, read-out: ED50 (the source's name); in short: as §1
KB [9] = assay: Dose required for reduction in camptothecin resistant human nasopharyngeal KB cancer cells after 3 days incubation; assay type: functional; conditions: 72 h, read-out: ED50 (the source's name); in short: as §1
CAKI-1 [10] = assay: Dose required for reduction in human renal CAKI-1 cancer cells after 3 days incubation; NA = not applicable; assay type: functional, cell-based; in short: as §1

Row | Compound | EC50 (KB [1]) | Relative resistance (KB [2]) | Activity [3] [%] | EC50 (KB [4]) [µg/mL] | EC50 (PC-3) [µM] | EC50 (KB [5]) [µM] | EC50 (A549) [µM] | EC50 (1A9/ptx-10) [µM] | EC50 (1A9) [µM] | EC50 (HCT-8) [µM] | EC50 (CAKI-1 [6]) [µM] | EC50 (KB [7]) [µM] | Activity [8] [%] | EC50 (U-87 MG) [µM] | EC50 (MCF7) [µM] | EC50 (KB [9]) [µM] | ED50 (CAKI-1 [10])
1 | COc1cc([C@@H]2c3cc4c(cc3[C@@H](Nc3ccc(C(=O)NCCc5ccccc5)cc3)[C@H]3COC(=O)[C@H]23)OCO4)cc(OC)c1O | 0.03 µg/mL | 14 | 227 | 0.5 (≈ 0.803 µM) | – | – | – | – | – | – | – | – | – | – | – | – | –
2 | COc1cc([C@@H]2c3cc4c(cc3[C@@H](Nc3ccc(C(=O)N[C@H](C)C(=O)OCc5ccccc5)cc3)[C@H]3COC(=O)[C@H]23)OCO4)cc(OC)c1O | 0.1 µg/mL and 1 µM | 2.5 | – | 0.25 (≈ 0.367 µM) | > 100 | 3.7 | 0.47 | 1.2 | 0.057 | 2.2 | > 100 | 0.67 | 133 | 39.9 | 2.7 | 1.9 | –
3 | COC(=O)[C@H](Cc1c[nH]c2ccccc12)NC(=O)c1ccc(N[C@@H]2c3cc4c(cc3[C@@H](c3cc(OC)c(O)c(OC)c3)[C@H]3C(=O)OC[C@@H]32)OCO4)cc1 | 0.5 µg/mL | 5 | – | 2.5 (≈ 3.47 µM) | – | – | – | – | – | – | – | – | 58 | – | – | – | –
4 | COC(=O)[C@H](Cc1ccc(O)c(O)c1)NC(=O)c1ccc(N[C@@H]2c3cc4c(cc3[C@@H](c3cc(OC)c(O)c(OC)c3)[C@H]3C(=O)OC[C@@H]32)OCO4)cc1 | 1 µg/mL | 5.5 | – | 5.5 (≈ 7.72 µM) | – | – | – | – | – | – | – | – | 33 | – | – | – | –
5 | COc1cc([C@@H]2c3cc4c(cc3[C@@H](Nc3ccc(C(=O)N[C@@H](Cc5c[nH]c6ccccc56)C(=O)O)cc3)[C@H]3COC(=O)[C@H]23)OCO4)cc(OC)c1O | 4 µg/mL | 2 | – | 8 (≈ 11.3 µM) | – | – | – | – | – | – | – | – | 7 | – | – | – | –
6 | COc1cc([C@@H]2c3cc4c(cc3[C@@H](NC(=O)[C@@H](N)Cc3ccc(O)cc3)[C@H]3COC(=O)[C@H]23)OCO4)cc(OC)c1O | 18.8 µM | – | – | – | > 100 | > 100 | 54.3 | > 5 | 3.3 | > 100 | – | 30.2 | – | > 100 | 41.7 | 44.8 | inactive
7 | COC(=O)[C@H](Cc1c[nH]cn1)NC(=O)c1ccc(N[C@@H]2c3cc4c(cc3[C@@H](c3cc(OC)c(O)c(OC)c3)[C@H]3C(=O)OC[C@@H]32)OCO4)cc1 | 0.23 µg/mL and 7.6 µM | 9.6 | – | 2.2 (≈ 3.28 µM) | > 100 | 11.1 | 16.1 | 4 | 0.69 | 66 | > 100 | 14.7 | 122 | > 100 | 29.8 | 17.6 | –
8 | COC(=O)[C@H](CCSC)NC(=O)c1ccc(N[C@@H]2c3cc4c(cc3[C@@H](c3cc(OC)c(O)c(OC)c3)[C@H]3C(=O)OC[C@@H]32)OCO4)cc1 | 0.8 µg/mL and 1.9 µM | 3 | – | 2.4 (≈ 3.61 µM) | 82.7 | 65.3 | 2 | 2.1 | 0.12 | 11.4 | > 100 | 5.6 | 295 | 45.2 | 9.3 | 3.3 | –
9 | COc1cc([C@@H]2c3cc4c(cc3[C@@H](Nc3ccc(C(=O)NCCc5ccc(O)cc5)cc3)[C@H]3COC(=O)[C@H]23)OCO4)cc(OC)c1O | 0.02 µg/mL | 32 | 275 | 0.8 (≈ 1.25 µM) | – | – | – | – | – | – | – | – | 368 | – | – | – | –
